# Experiments:
# Mus musculus [1] = experiment: Anticonvulsant activity (ED50) was measured by maximal electroshock seizure test in mice by ip administration; No effective response; format: functional, organism-based
# Outline: (§1)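 Male albino CF No. 1 mice (18–25 g) were dosed ip and tested by maximal electroshock at the previously determined time of peak effect. Groups of at least eight mice received various doses until at least two points fell between 0% and 100% protection. ED50 and its 95% confidence interval were calculated. Single-dose entries give protection percentage at the indicated dose.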
# Rattus norvegicus [2] = experiment: Minimal motor impairment activity by Rotarod test in rat following p.o. administration.; format: functional; details: po
# Outline: (§2)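 Minimal motor impairment in male Sprague–Dawley rats (100 g) after oral dosing was judged at the time of peak effect. The criterion was overt ataxia, abnormal gait and stance, and/or loss of placing response and muscle tone. Groups had at least eight rats across various doses, and the median impairing dose with its 95% confidence interval was calculated.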
# Rattus norvegicus [3] = experiment: Anticonvulsant activity was measured by maximal electroshock seizure test in rat by po administration at 50 mg/kg; format: functional
# Outline: (§3)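 Maximal electroshock test in male albino Sprague–Dawley rats (100 g) after oral dosing, run at the previously determined time of peak effect. At least eight rats per group received various doses until at least two points lay between 0% and 100% protection. ED50 with 95% confidence interval was calculated. Single-dose entries report percent protection at that dose.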
# [4] = Partition coefficient (logP); format: physicochemical; details: octanol/water
# Mus musculus [5] = experiment: Minimal motor impairment activity by Rotarod test in mice following i.p. administration.; format: functional; details: ip
# Outline: (§4)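 Rotorod neurotoxicity test in male albino CF No. 1 mice dosed ip, run at the time of peak effect. Impairment was defined as failure to keep equilibrium for 60 s in each of three trials on the rotating rod. With groups of at least eight mice across various doses, the median motor-impairing dose and its 95% confidence interval were calculated.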
# Mus musculus [6] = experiment: Anticonvulsant activity was measured by maximal electroshock seizure test in mice by ip administration at 100 mg/kg; format: functional; details: route intraperitoneal; outline: as §1
# Mus musculus [7] = experiment: Anticonvulsant activity was measured by maximal electroshock seizure test in mice by ip administration at 100 mg/kg dose; format: functional; details: route intraperitoneal; outline: as §1
# Rattus norvegicus [8] = experiment: Anticonvulsant activity was measured by maximal electroshock seizure test in rat by po administration at 50 mg/kg dose; format: functional; outline: as §3
# Mus musculus [9] = experiment: Minimal motor impairment activity of the compound was measured by Rotarod test in mice by ip administration; No effective response; format: functional, organism-based; outline: as §4
# Rattus norvegicus [10] = experiment: Minimal motor impairment activity of the compound was measured by […] in rat by po administration; No effective response; format: functional, organism-based; outline: as §2
# Rattus norvegicus [11] = experiment: Anticonvulsant activity was measured by maximal electroshock seizure test in rat by po administration; No effective response; format: functional, organism-based; outline: as §3
# Mus musculus [12] = experiment: Anticonvulsant activity was measured by maximal electroshock seizure test in mice by ip administration; No effective response; format: functional, organism-based; outline: as §1
# Mus musculus [13] = experiment: Anticonvulsant activity was measured by maximal electroshock seizure test in mice by ip administration; format: functional; outline: as §1
# Rattus norvegicus [14] = experiment: Anticonvulsant activity was measured by maximal electroshock seizure test in rat by po administration; format: functional; outline: as §3
# Rattus norvegicus [15] = experiment: Anticonvulsant activity in corneal kindled rats was determined when 40 mg/kg was administered orally; format: functional; details: route oral
# Outline: (§5)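 Male Sprague–Dawley rats were kindled by daily corneal stimulation (8 mA, 60 Hz, 4 s) until they reached 10 consecutive stage 5 seizures (rearing and falling with clonus). The drug was then given orally, and seizure score was recorded as mean ± variation. Abolition of the generalized stage 4–5 seizure served as the endpoint.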
# Rattus norvegicus [16] = experiment: Anticonvulsant activity in corneal kindled rats was determined when 80 mg/kg was administered orally; format: functional; details: route oral; outline: as §5
# Rattus norvegicus [17] = experiment: Anticonvulsant activity in corneal kindled rats was determined when 10 mg/kg was administered orally; format: functional; details: route oral; outline: as §5
# Rattus norvegicus [18] = experiment: Anticonvulsant activity in corneal kindled rats was determined when 20 mg/kg was administered orally; format: functional; details: route oral; outline: as §5
# Rattus norvegicus [19] = experiment: Anticonvulsant activity in corneal kindled rats was determined when 25 mg/kg was administered orally; format: functional; details: route oral
# Outline: (§6)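 Corneally kindled male Sprague–Dawley rats (100 g), stimulated daily via corneal electrodes (8 mA, 60 Hz, 4 s) until 10 consecutive stage 5 seizures. Drug was dosed orally at 0.04 mL/10 g body weight. Seizure severity was scored after dosing, with abolition of the generalized stage 4/5 seizure (clonus, rearing and falling) as the endpoint.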
# Rattus norvegicus [20] = experiment: Anticonvulsant activity in corneal kindled rats was determined when 50 mg/kg was administered orally; format: functional; details: route oral; outline: as §6
# Rattus norvegicus [21] = experiment: Anticonvulsant activity in corneal kindled rats was determined when 75 mg/kg was administered orally; format: functional; details: route oral; outline: as §6
# Rattus norvegicus [22] = experiment: Anticonvulsant activity in corneal kindled rats was determined when 100 mg/kg was administered orally; format: functional; details: route oral; outline: as §6
# Rattus norvegicus [23] = experiment: Anticonvulsant activity (ED50) was measured by maximal electroshock seizure test in rat by po administration; No effective response; format: functional, organism-based; outline: as §3
# Mus musculus [24] = experiment: Anticonvulsant activity was measured by maximal electroshock seizure test in mice by ip administration at 30 mg/kg; format: functional; details: route intraperitoneal; outline: as §1
# Rattus norvegicus [25] = experiment: Anticonvulsant activity was measured by maximal electroshock seizure test in rat by po administration at 30 mg/kg; format: functional; outline: as §3
Structure (SMILES),ED50 (Rattus norvegicus [2]) [mg/kg],logP [4],ED50 (Mus musculus [5]) [mg/kg],ED50 (Mus musculus [13]) [mg/kg],ED50 (Rattus norvegicus [14]) [mg/kg],also measured
CN1CCN(C(=O)c2[nH]cc(-c3ccc(Cl)cc3)c2N2CCOCC2)CC1,> 50,3.3,> 300,,,ED50 (Mus musculus [1]): No effective response; Protection (Rattus norvegicus [3]): 50%
COC(=O)c1[nH]cc(-c2ccccc2C)c1N1CCOCC1,> 50,2.8,> 100,,,Protection (Mus musculus [6]): 60%; Protection (Rattus norvegicus [3]): 50%
N#Cc1[nH]cc(-c2ccc(Cl)cc2)c1N1CCOCC1,> 50,3.5,> 300,,,Protection (Mus musculus [7]): 30%; Protection (Rattus norvegicus [8]): 100%
CCN1C(=O)c2c(N3CCOCC3)c(-c3ccc(Cl)cc3)cn2C1=O,,,,,,ED50 (Mus musculus [9]): No effective response; ED50 (Rattus norvegicus [10]): No effective response; ED50 (Rattus norvegicus [11]): No effective response; ED50 (Mus musculus [12]): No effective response
CC(=O)c1[nH]cc(-c2ccc(Cl)cc2)c1N1CCOCC1,> 100,,335,72.6,10.6,
NC(=O)N1c2ccccc2C=Cc2ccccc21 [CARBAMAZEPINE],361,,47.8,9.9,11.9,Seizure score (Rattus norvegicus [15]): 3.8; Seizure score (Rattus norvegicus [16]): 2; Seizure score (Rattus norvegicus [17]): 4.8; Seizure score (Rattus norvegicus [18]): 4.5
CCCNC(=O)c1[nH]cc(-c2ccc(Cl)cc2)c1N1CCOCC1,,4.2,,,,
COC(=O)c1c(N2CCOCC2)c(-c2ccc(Cl)cc2)cn1C(=O)N1CCOCC1,,3.1,,,,
COC(=O)c1[nH]cc(-c2ccc(Br)cc2)c1N1CCOCC1,> 500,3.8,166,27.8,2.5,Seizure score (Rattus norvegicus [19]): 4.3; Seizure score (Rattus norvegicus [20]): 3.7; Seizure score (Rattus norvegicus [21]): 1.7; Seizure score (Rattus norvegicus [22]): 1.9
COC(=O)c1c(N2CCOCC2)c(-c2ccc(Cl)cc2)cn1C(=O)c1ccccc1,> 500,5.5,175,43.7,14,
CCOC(=O)c1[nH]cc(-c2ccc(Cl)cc2)c1N1CCOCC1,> 500,3.9,158,49.9,7.9,
Cn1cc(-c2ccc(Cl)cc2)c(N2CCOCC2)c1C(=O)O,,2.3,,,,
COC(=O)CCc1c(N2CCOCC2)c(-c2ccc(Cl)cc2)cn1C,,,,,,ED50 (Mus musculus [9]): No effective response; ED50 (Rattus norvegicus [10]): No effective response; ED50 (Rattus norvegicus [11]): No effective response; ED50 (Mus musculus [12]): No effective response
CCS(=O)(=O)n1cc(-c2ccc(Cl)cc2)c(N2CCOCC2)c1C(=O)OC,,4.2,,,,ED50 (Mus musculus [9]): No effective response; ED50 (Mus musculus [1]): No effective response; ED50 (Rattus norvegicus [10]): No effective response; ED50 (Rattus norvegicus [23]): No effective response
Cn1cc(-c2ccc(Cl)cc2)c(N2CCOCC2)c1,,4.2,,,,
CCOC(=O)c1[nH]cc(-c2ccc(Cl)cc2)c1N1CCN(C)CC1,< 25,,< 25,,,Protection (Mus musculus [24]): 100%; Protection (Rattus norvegicus [25]): 100%

# — ChEMBL document CHEMBL1131206, “Synthesis, anticonvulsant activity, and structure-activity relationships of sodium channel blocking 3-aminopyrroles” (J Med Chem, 1998)
